Assay results: ChEMBL document CHEMBL1123165, “A quantitative structure-activity relationship and molecular graphics analysis of hydrophobic effects in the interactions of inhibitors with alcohol dehydrogenase” (J Med Chem, 1986)

What was measured:
[1] = Partition coefficient (logP); assay type: physicochemical; settings: octanol/water
Alcohol dehydrogenase = Alcohol dehydrogenase (Equus caballus, UniProt P00327+P00328); experiment: Inhibitory activity against horse liver alcohol dehydrogenase (ADH)
Method in brief: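 Horse liver ADH crystalline suspension, pelleted (12000g, 3 min) to remove ethanol, redissolved in 0.1 M potassium phosphate pH 7.0, diluted 1:10; 0.004 unit per assay. Reaction started with 5 or 10 mM ethanol, NADH read at 340 nm.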

SMILES | logP [1] | Log 1/Ki (Alcohol dehydrogenase)
C=C(C)C(N)=O | -0.71 | 3.02
NC(=O)CF [MONOFLUOROACETAMIDE] | -1.03 | 1.41
NC(=O)C(F)F | -0.76 | 1.12
NC(=O)C(Cl)Cl | -0.03 | 2.19
CCCCCCc1ccc(CNC=O)cc1 |  | 7.58
CCCCCc1cn[nH]c1 | 2.96 | 8.6
NC(=O)CI [IODOACETAMIDE] | 0.15 | 2.72
CCCCCOc1ccc(CNC=O)cc1 |  | 7.52
Cc1cn[nH]c1 [FOMEPIZOLE] | 0.96 | 6.85
CCCCCCc1cn[nH]c1 | 3.46 | 8.88
NC(=O)C(Br)Br | 0.18 | 2.49
C/C=C(\C)C(N)=O | -0.21 | 3.15
NC(=O)CBr |  | 2.24
c1cn[nH]c1 [PYRAZOLE] | 0.26 | 5.73
CCCCOc1ccc(CNC=O)cc1 |  | 7.4
NC(=O)C(F)(F)F [TRIFLUOROACETAMIDE] | -0.11 | 1.33
CC(C)C(N)=O [ISOBUTYRAMIDE] | -0.39 | 3.77
C/C=C/C(N)=O | -0.51 | 2.89
CCCc1cn[nH]c1 | 1.96 | 7.65
CC(C)(C)C(N)=O [PIVALAMIDE] | 0.15 | 2.46
CCC(CC)C(N)=O | 0.53 | 3.41
NC(=O)CCl | -0.59 | 2.12
O=CNCc1ccc(OCc2ccccc2)cc1 |  | 7.82
C=CC(N)=O [ACRYLAMIDE] | -1.01 | 2.11
NC(=O)C(Cl)(Cl)Cl | 0.79 | 2.07

Continued, values first:

logP [1] | Log 1/Ki (Alcohol dehydrogenase) | SMILES
0.83 | 4.1 | CCOc1ccc(CC(N)=O)cc1
2.97 | 5.7 | NC(=O)Cc1ccc(OCc2ccc(Br)cc2)cc1
2.58 | 5.92 | CCCCCOc1ccc(CC(N)=O)cc1
 | 5.75 | O=CNCc1ccc(O)cc1
1.5 | 4.6 | CCCOc1ccc(CC(N)=O)cc1
2.04 | 5.15 | CCCCOc1ccc(CC(N)=O)cc1
1.16 | 4.7 | NC(=O)Cc1ccc(Cl)cc1
1.31 | 4.7 | NC(=O)Cc1ccc(Br)cc1
3.42 | 6 | NC(=O)Cc1ccc(OCC2CCCCC2)cc1
2.38 | 5.22 | CC(C)CCOc1ccc(CC(N)=O)cc1
1.57 | 5.1 | NC(=O)Cc1ccc(I)cc1
2.11 | 5.7 | NC(=O)Cc1ccc(OCc2ccccc2)cc1
1.3 | 4.1 | CC(C)Oc1ccc(CC(N)=O)cc1
0.43 | 4.15 | COc1ccc(CC(N)=O)cc1
0.59 | 4.19 | NC(=O)Cc1ccc(F)cc1
